Structures are written as SMILES.

Data set [1] can be described thus: Dissociation constant was determined. In kind it is physicochemical.
The target of data set [2] is T1, Adrenergic receptor alpha-2 (Rattus norvegicus, UniProt P22086+P19328+P22909).
T1 sequence (P22086 whole entry): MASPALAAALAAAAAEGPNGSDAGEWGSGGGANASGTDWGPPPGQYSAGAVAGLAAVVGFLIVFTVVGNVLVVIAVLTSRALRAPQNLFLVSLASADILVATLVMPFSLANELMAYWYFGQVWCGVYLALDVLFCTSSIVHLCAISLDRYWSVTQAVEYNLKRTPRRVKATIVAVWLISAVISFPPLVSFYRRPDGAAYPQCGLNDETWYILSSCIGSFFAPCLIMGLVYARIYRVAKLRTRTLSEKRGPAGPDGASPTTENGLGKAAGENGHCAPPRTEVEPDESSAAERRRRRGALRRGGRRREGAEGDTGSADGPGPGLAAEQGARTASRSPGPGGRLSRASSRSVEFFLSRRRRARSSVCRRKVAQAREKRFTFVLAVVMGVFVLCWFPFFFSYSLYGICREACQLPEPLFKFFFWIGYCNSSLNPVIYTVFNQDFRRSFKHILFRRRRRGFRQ
T1 sequence (P19328 whole entry): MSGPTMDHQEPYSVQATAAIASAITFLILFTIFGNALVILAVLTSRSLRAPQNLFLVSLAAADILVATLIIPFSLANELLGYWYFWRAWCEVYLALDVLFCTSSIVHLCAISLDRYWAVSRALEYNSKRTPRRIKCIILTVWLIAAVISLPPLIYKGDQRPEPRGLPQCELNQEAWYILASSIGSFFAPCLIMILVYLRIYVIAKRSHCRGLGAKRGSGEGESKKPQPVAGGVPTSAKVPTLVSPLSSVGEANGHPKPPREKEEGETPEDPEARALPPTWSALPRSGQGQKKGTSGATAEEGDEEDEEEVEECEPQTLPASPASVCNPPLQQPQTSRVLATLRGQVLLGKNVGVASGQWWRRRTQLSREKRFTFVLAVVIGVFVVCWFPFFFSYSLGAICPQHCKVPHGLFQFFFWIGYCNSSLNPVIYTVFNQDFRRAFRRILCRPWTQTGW
T1 sequence (P22909 whole entry): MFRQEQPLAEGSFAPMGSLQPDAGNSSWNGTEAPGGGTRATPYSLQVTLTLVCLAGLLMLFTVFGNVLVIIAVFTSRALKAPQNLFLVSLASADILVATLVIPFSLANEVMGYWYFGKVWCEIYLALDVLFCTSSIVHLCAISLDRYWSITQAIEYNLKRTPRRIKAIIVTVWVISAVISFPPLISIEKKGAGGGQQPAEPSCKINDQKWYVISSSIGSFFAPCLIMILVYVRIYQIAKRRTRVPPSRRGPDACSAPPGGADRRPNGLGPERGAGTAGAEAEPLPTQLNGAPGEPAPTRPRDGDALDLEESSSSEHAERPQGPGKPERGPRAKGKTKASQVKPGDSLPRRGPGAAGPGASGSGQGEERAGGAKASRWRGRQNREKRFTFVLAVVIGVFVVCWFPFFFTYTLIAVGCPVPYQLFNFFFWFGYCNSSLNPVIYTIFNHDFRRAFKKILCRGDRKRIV
The data set is described as follows: Inhibition of [3H]clonidine binding to Alpha-2 adrenergic receptor. In kind it is protein assay. In a few lines:
(§1)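 Cortex from male Sprague-Dawley rats, homogenized and washed three times by centrifugation (50000g) in 50 mM Tris·HCl pH 7.7. Incubated with 4.0 nM (final) [3H]clonidine for 30 min at 25 °C. Bound ligand collected by rapid filtration and counted. Nonspecific binding defined with 2 µM phentolamine. Quadruplicates at 5 inhibitor concentrations over a 16-fold range.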

Data set [3] deals with T2, Phenylethanolamine N-methyltransferase (Bos taurus, UniProt P10938).
T2 sequence (P10938 whole entry): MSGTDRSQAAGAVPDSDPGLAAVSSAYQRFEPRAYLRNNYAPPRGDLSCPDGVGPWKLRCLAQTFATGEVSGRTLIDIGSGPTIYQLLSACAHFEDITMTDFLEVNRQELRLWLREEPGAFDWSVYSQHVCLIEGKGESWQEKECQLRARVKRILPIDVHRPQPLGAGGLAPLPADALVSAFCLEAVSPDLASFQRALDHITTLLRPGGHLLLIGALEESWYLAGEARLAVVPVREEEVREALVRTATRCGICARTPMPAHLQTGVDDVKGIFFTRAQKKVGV
Nature of the data set: Inhibition of Phenylethanolamine N-methyl-transferase (PNMT). Put shortly: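 Bovine adrenal PNMT, purified through isoelectric precipitation. Radiochemical assay in phosphate buffer pH 8.0 with unlabeled AdoMet plus [methyl-3H]AdoMet, with phenylethanolamine as the variable substrate. Incubated 30 min at 37 °C, then quenched with borate pH 10.0. Product extracted into toluene–isoamyl alcohol (7:3) and scintillation counted. Duplicates at three inhibitor concentrations over a 5-fold range. Ki from hyperbolic fit; mode checked by 1/V vs 1/S plots.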

Data set [4] can be described thus: Selectivity was expressed as the ratio is Ki of alpha 2-Adrenoceptor to tht of PNMT.
Data set [5] has as its target T1, Adrenergic receptor alpha-2. The data set is described as follows: Ability to inhibit binding of [3H]clonidine at the Alpha-2 adrenergic receptor. It is filed as protein assay. Put shortly: as §1
A short description of data set [6]: Selectivity was expressed as the ratio is Ki of alpha 2-Adrenoceptor to that of PNMT.

As a reminder, the pKa is the pH at which an ionisable group is half protonated. One may read the Ki as the equilibrium dissociation constant of an inhibitor or competing ligand from its target. `CS(=O)(=O)NCc1ccc2c(c1)CNCC2` returned a pKa in data set [1] of 11.9. For the same compound, the inhibitory constant (Ki) in data set [2] worked out at 18 µM; in data set [3], 330 µM. The Selectivity ratio in data set [4] turned out to be 0.055.

On to `CS(=O)(=O)Nc1ccc2c(c1)CNCC2`, for which the pKa in data set [1] amounted to 9. Moreover, the Ki is 11 µM in data set [2] and 48 µM in data set [3]. Also, the Selectivity ratio in data set [4] was determined as 0.23.

For the compound `COc1ccc2c(CN)cccc2c1`, the Ki was 4.6 µM in data set [2] and 15 µM in data set [3]. In addition, the Selectivity ratio in data set [4] was found to be 0.31.

`Oc1ccc2c3c(ccc2c1)CCNC3` registered a pKa in data set [1] of 10. The inhibition constant (Ki) in data set [2] turned out to be 0.078 µM; in data set [3] it was 0.98 µM. In addition, in data set [4], the Selectivity ratio was determined as 0.08.

With `Clc1ccc2c(c1Cl)CNCC2`, the Ki was found to be […] in data set [5] and 0.2 µM in data set [3].

In the case of `CS(=O)(=O)N(c1ccc2c(c1)CNCC2)S(C)(=O)=O`, the inhibition constant Ki in data set [2] is 190 µM; in data set [3], 4500 µM. Moreover, the Selectivity ratio in data set [4] is 0.042.

In turn, `NS(=O)(=O)c1ccc2c(c1)CNCC2` showed a pKa in data set [1] of […]. The Ki in data set [2] stood at […].

In the case of `Oc1ccc2c(c1)CNCC2`, the pKa in data set [1] was 10. In addition, the Ki in data set [2] was 2.2 µM. In addition, the Selectivity ratio in data set [6] amounted to 0.85.

As for `COc1ccc2c3c(ccc2c1)CCNC3`, the Ki was found to be 0.84 µM in data set [2] and 1.4 µM in data set [3]. The Selectivity ratio in data set [4] was 0.6.

`CNS(=O)(=O)c1ccc2c(c1)CNCC2` returned a pKa in data set [1] of 11.4. Besides, the Ki in data set [2] was 130 µM; in data set [3], 4.6 µM. Besides, in data set [4], the Selectivity ratio is 28.

For the compound `O=S(=O)(Nc1ccc(Cl)cc1)c1ccc2c(c1)CNCC2`, the pKa in data set [1] was found to be 7.8. The Ki in data set [2] came to 6.3 µM; in data set [3], 2.6 µM. Further, the Selectivity ratio in data set [4] amounted to 2.4.

In the case of `NCc1cccc2cc(O)ccc12`, the pKa in data set [1] came out at 10. Also, the values for the inhibitory constant (Ki) in data set [2] and in data set [3] were 2.1 µM and 8.4 µM, respectively. For the same compound, the Selectivity ratio in data set [4] turned out to be 0.25.

With `NCc1cccc2ccccc12`, the results for the Ki in data set [2] and in data set [3] were 1.6 µM and 4.7 µM, respectively. Besides, in data set [4], the Selectivity ratio is 0.34.

The record behind these values is ChEMBL document CHEMBL1130314, “Examination of the role of the acidic hydrogen in imparting selectivity of 7-(aminosulfonyl)-1,2,3,4-tetrahydroisoquinoline (SK&F 29661) toward inhibition of phenylethanolamine N-methyltransferase vs the alpha 2-adrenoceptor” (J Med Chem, 1997).
